Shown are actives, neighbours in structure and some others; about 2.4% of the full set was active somewhere.
DNMT1 inh – DNMT1 (human) enzyme inhibition | inhibition (reported as % activation of signal), % at 10 µM | DNMT1 molecular beacon, Hinp1I cleavage, fluorescence | 0.83% of 360,000 active | P26358 | AID 588458; in the data active = inhibition above about 50%
STEP inh – inhibitors of human striatal-enriched phosphatase STEP; inhibition, % at 20 µM; 0.25% of 360,000 active; recombinant STEP, OMFP fluorogenic substrate, fluorescence; P54829;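 active = inhibition at 20 µM, scaled per plate between control wells, above about 37%, limit read from the data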;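 also: 0% = DMSO with enzyme and substrate and 100% = substrate only without enzyme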
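Test system: STEP tyrosine phosphatase / Reagent: OMFP at 25 µM / Doses: 20 µM, 1% DMSO / Read-out: percent inhibition scaled to no-enzyme and uninhibited-enzyme controls, plate-pattern corrected / Detection: FITC-channel fluorescence of OMFP product / Medium: Bis-Tris buffer pH 6.0, 2.5 mM DTT, 0.005% Tween 20 / Schedule: 20 min at room temperature, dark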
LMPTP block – blocks human LMPTP phosphatase; recombinant LMPTP-A, OMFP fluorogenic substrate, fluorescence intensity; 0.22% of 360,000 active; inhibition, % at 20 µM; AID 651560;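 active = compounds that cut the enzyme signal by at least half of the control window in the single-dose screen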;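 also: plate controls were DMSO wells with enzyme plus substrate for no effect and substrate without enzyme for full effect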
Target sequence (P24666 whole entry, looked up): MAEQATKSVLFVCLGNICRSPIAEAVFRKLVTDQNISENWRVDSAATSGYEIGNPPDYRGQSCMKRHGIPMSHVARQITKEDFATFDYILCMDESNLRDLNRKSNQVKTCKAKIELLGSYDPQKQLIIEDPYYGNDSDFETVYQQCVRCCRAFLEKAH
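material = LMPTP-A | quantity = 0.625 nM enzyme | reagent = OMFP substrate, 400 µM final | buffer or medium = Bis-Tris pH 6.0, DTT, detergent | detection = endpoint fluorescence intensity from OMFP dephosphorylation | dosing = single 20 µM dose | read-out basis = % inhibition relative to no-enzyme and uninhibited control wells | control set = no-enzyme and uninhibited controls | timing = 50 min at room temperature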
SUMO1 PPI mod – modulators of human SUMO1-mediated protein-protein interactions. 0.33% of 360,000 active. AID 602429. SUMO1 binding to a labelled peptide, TR-FRET, 1 h. P63165. inhibition, % at 20 µM; in the data active = inhibition above about 37%
Target sequence (P63165 whole entry, looked up): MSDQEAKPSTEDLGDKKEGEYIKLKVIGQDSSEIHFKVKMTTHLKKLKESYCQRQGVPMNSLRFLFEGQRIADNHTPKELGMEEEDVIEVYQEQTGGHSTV
Scp-1 inhibitor – blocks human Scp-1 phosphatase activity; Recombinant Scp1, phosphopeptide, malachite green phosphate absorbance; inhibition, % at 20 µM; AID 493091; 0.88% of 340,000 active;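 active = inhibition above about 50% at 20 µM, limit read from the data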;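 also: plate controls were DMSO wells with enzyme for no effect and wells lacking enzyme for full effect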
Target sequence (Q9GZU7 76-261 limits assumed): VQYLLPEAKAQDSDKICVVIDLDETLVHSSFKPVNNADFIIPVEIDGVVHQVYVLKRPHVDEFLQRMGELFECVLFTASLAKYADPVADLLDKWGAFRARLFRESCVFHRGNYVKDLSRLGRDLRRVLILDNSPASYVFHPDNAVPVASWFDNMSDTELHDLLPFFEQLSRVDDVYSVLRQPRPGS
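Assay system: SCP-1 catalytic fragment, aa 76-261 | Buffer or medium: Tris acetate buffer pH 5.5 with MgCl2 and Tween-20 | Compound: One concentration, 20 µM, with 1.0% DMSO | Also added: Phospho 17-mer peptide substrate | Signal: Absorbance at 630 nm | Incubation: 45 min enzyme reaction at room temperature | Measure: % inhibition of SCP-1 phosphate liberation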
NadD block – inhibitors of Staphylococcus aureus NadD | purified NadD enzyme, colorimetric absorbance read-out | inhibition, % at 20 µM | 0.78% of 360,000 active | AID 602399; in the data active = inhibition above about 26%
Starred values were filed as active, the others as inactive; nt = no result given.

SMILES | DNMT1 inh | STEP inh | LMPTP block | SUMO1 PPI mod | Scp-1 inhibitor | NadD block
COc1ccc(/C=C/C(=O)OCc2cc(=O)n3c(n2)sc2ccccc23)cc1 | 6.1 | 3.3 | 3.2 | -5.4 | -2.5 | 9.0
CC(C)c1ccc(S(=O)(=O)/N=C2\C=C(NS(=O)(=O)c3ccccc3)C(=O)c3ccccc32)cc1 | -20.6 | 4.5 | 4.1 | -14.7 | -5.3 | 41.3*
CCCc1nc2c(nnn2Cc2ccccc2)c(=O)[nH]1 | 6.9 | 1.9 | -1.4 | 2.2 | 2.3 | -2.1
COc1cc(/C=C2/SC(=S)N(CC(=O)Nc3nc4ccccc4s3)C2=O)cc(OC)c1OC | -6.0 | -6.5 | 0.9 | -1.4 | -3.0 | 35.0*
Nc1cc2c3c(cccc3c1)C(=O)N(CCN1CCCC1)C2=O | 50.9* | -0.6 | 21.9 | -27.4 | 1.4 | 5.7
Cc1ccc2oc(Nc3nc(-c4ccccc4)cc(=O)[nH]3)nc2c1 | nt | nt | nt | nt | 96.5* | nt
O=C(CCN1C(=O)/C(=C/c2ccccc2)SC1=S)NNC(=O)c1cccnc1 | 1.4 | 3.6 | -0.7 | -15.9 | 1.5 | 7.2
Cc1cc2nc(-c3ccc(SCc4ccc(C(=O)O)cc4)nc3)[nH]c2cc1C | -0.5 | 91.8* | 68.0* | 21.0 | 78.7* | 20.3
COc1cc(-c2nc(-c3ccc4c(c3)-c3ccccc3S4(=O)=O)c(-c3ccccc3)[nH]2)cc(OC)c1O | -17.2 | -0.5 | 3.3 | 0.3 | 6.3 | 35.2*
O=C1NN(c2cccc(Br)c2)C(=O)/C1=C/c1ccc(-c2cc([N+](=O)[O-])ccc2O)o1 | 52.6* | 69.5* | 76.7* | 102.3* | 98.9* | 70.0*
Cc1ccc2c(c1)C(=O)C(=O)N2Cc1ccc(Br)cc1 | 2.7 | -0.4 | 2.9 | -32.3 | -4.4 | 2.5
C#CC(=O)CC1(CN(Cc2ccccc2)C(=O)OC(C)(C)C)CCCCC1 | 54.5* | -1.0 | 0.1 | 4.0 | -3.6 | 8.2
CC(C)OC(=O)c1ccc(NC(=O)Cn2c(-c3nonc3N)nc3ccccc32)cc1 | -8.9 | 5.6 | 3.4 | 42.7* | -4.8 | 1.9
CC(C)c1ccc2[nH]c(O)c(N=NC(=O)c3cccc(S(=O)(=O)Nc4ccccc4Cl)c3)c2c1 | 20.7 | -4.8 | 0.2 | -1.0 | 0.8 | 38.4*
COc1ccc(-c2csc(NC(=S)NC(=O)/C=C/c3ccco3)n2)cc1OC | -7.7 | 5.2 | 0.7 | 57.7* | -2.6 | 3.5
Nc1ccccc1OCCOCCOc1ccccc1N | -8.7 | 1.7 | -1.7 | -1.2 | 0.5 | 1.1
O=C(c1cc(Cl)cc(Cl)c1)N1CCC2CC1c1cc(N3CCCCC3)ccc12 (centres undefined) | 7.3 | 0.6 | 2.7 | 1.7 | nt | -4.7
N#CCC(=O)Nc1ccc(C(=O)OCC(=O)c2ccc3c(c2)NC(=O)CO3)cc1 | -4.9 | 2.8 | 15.9 | 83.6* | 11.2 | 16.4
NS(=O)(=O)c1ccc(N=Nc2c(-c3ccccc3)[nH]n(-c3nc(-c4ccccc4)cs3)c2=O)cc1 | -17.9 | 2.1 | 2.4 | -6.2 | 0.6 | 36.7*
CC(/C=C/c1ccc(N(C)C)cc1)=N\N=C1\NC(=O)CC(C(=O)Nc2ccccc2)S1 (centres undefined) | -24.4 | -5.3 | 3.4 | -6.2 | -7.8 | 49.0*
COc1ccc(-c2[nH]c(-c3ccc(C(=O)O)cc3)nc2-c2ccccc2)cc1 | -6.1 | -5.3 | 0.2 | 5.6 | 9.7 | 7.2
COc1cccc2c1C(=O)c1c(O)c3c(c(O)c1C2=O)C[C@@](O)(C(=O)CO)C[C@@H]3O[C@H]1C[C@H](N)[C@@H](O)[C@H](C)O1 | -175.9 | -4.4 | 13.9 | 97.0* | -13.9 | 57.5*
O=c1/c(=C/c2ccco2)sc2nc(-c3ccccc3Br)nn12 | 23.4 | 2.8 | 2.8 | 18.0 | 15.6 | 4.1
Cc1cc(/C=C2\SC(=Nc3ccccc3)NC2=O)c(C)n1-c1ccc(S(N)(=O)=O)cc1 | -18.8 | -2.1 | 0.3 | 2.7 | -3.2 | 45.8*
COC(CNC(=O)c1ccc2c(=O)n(Cc3ccc4c(c3)OCO4)c(=S)[nH]c2c1)OC | 11.8 | -0.4 | -1.6 | -2.8 | -6.8 | -4.1
SMILES | DNMT1 inh | STEP inh | LMPTP block | SUMO1 PPI mod | Scp-1 inhibitor | NadD block
COc1cc(NC(=S)NCCC(c2ccccc2)c2ccccc2)cc(OC)c1 | -10.2 | 2.2 | 2.1 | -4.3 | -10.4 | -5.9
Cc1cccc(Cc2cnc(NC(=O)CN3C(=O)/C(=C/c4ccccc4)SC3=S)s2)c1 | -10.2 | 0.2 | 0.1 | -9.4 | 3.2 | 31.0*
Cc1ccc(/C=C2/SC(=S)N(CC(=O)Nc3ncc(Cc4ccc(C)cc4)s3)C2=O)cc1 | 12.3 | -3.1 | -1.3 | -1.1 | -4.3 | 25.0
CC1=NN(c2ccccc2)C(=O)/C1=C/c1ccc(-c2ccc(C)c(C(=O)O)c2)o1 | nt | nt | nt | nt | 5.3 | nt
CC(C(=O)NC(c1ccccc1)c1ccccc1)N1CCOCC1 (centres undefined) | 0.6 | 0.4 | -0.6 | 2.5 | -5.9 | -0.8
Cc1c(CCC(=O)NCC(=O)NCC(=O)O)c(=O)oc2cc3oc4c(c3cc12)CCCC4 | 0.8 | 0.1 | 0.5 | 6.6 | 1.4 | 8.0
Cc1ccc(OCC(=O)OCC(=O)NC2CCCC2)cc1C | 4.5 | 0.2 | -0.2 | 2.6 | -5.7 | -7.4
Cc1cc(C(=O)N/N=C/c2ccc(O)c(O)c2O)c(C)n1-c1ccccc1 | 10.0 | 11.7 | 55.9* | 8.1 | 9.2 | 33.0*
CC1=NN(c2ccc(C)cc2)C(=O)/C1=C\C=C\c1ccccc1 | 19.3 | -0.1 | 3.2 | 27.6 | -6.9 | -4.1
CCOc1ccc(NC2=CC(=O)C(=O)c3ccccc32)cc1 | 30.9 | 19.5 | 5.4 | -18.7 | 56.7* | 7.8
CCc1c(C)sc2nc3c(C(=O)N4CCOCC4)cc(C(=O)c4cc(F)ccc4O)cn3c(=O)c12 | -2.0 | -0.6 | 2.1 | -13.5 | -11.6 | 5.4
CCCOc1ccc(NC(=O)C2CC(=O)N/C(=N/N=C(C)/C=C/c3ccc(N(C)C)cc3)S2)cc1 (centres undefined) | -23.5 | 0.8 | 1.4 | -7.2 | -3.9 | 56.1*
Cc1ccc(/C=N/n2c(-c3cccc(Cl)c3)n[nH]c2=S)o1 | -4.2 | 1.9 | -0.5 | -5.9 | -6.2 | 4.9
COc1ccc(-c2csc(N3CCN(c4cc(C)nc5ccccc45)CC3)n2)cc1OC | -10.3 | 2.8 | 84.2* | -12.8 | 3.5 | 2.3
COc1ccc(NC(=O)CSc2n[nH]c(=O)n2C2CC2)cc1Cl | 2.2 | 1.0 | 1.4 | -0.9 | 3.7 | -4.8
Cc1csc(NC(=O)CSc2nncn2C)n1 | 2.8 | -1.2 | -0.3 | 1.5 | -2.2 | 3.9
COCCNc1nc(NCc2cccs2)nc2ccsc12 | -37.6 | 1.8 | 38.9 | 0.9 | nt | 5.0
CC1=C(C(=O)N2CCOCC2)CC(CC(=O)NCCc2ccccn2)C(=O)N1Cc1ccc(F)cc1 (centres undefined) | 2.0 | -4.1 | -1.8 | 5.2 | nt | 3.0
CCC1CCCCN1CCCNC(=O)CN1C(=O)COc2ccc(S(=O)(=O)N3CCC(C)CC3)cc21 (centres undefined) | 1.4 | -1.2 | -2.8 | 40.2* | 0.6 | -9.0
